Only some compounds are listed: those with a hit (about 2.3% of all), similar ones and a draw of the others.
TRPC6 inh: inhibitors of mouse TRPC6 channel | Q61143 | hit rate 1.1% among 310,000 | HEK293-TRPC6, membrane potential dye, ACh-evoked depolarization; hits give low values | B-score at 10 µM;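 active means B-score under library mean minus 3 SD, initial fluorescence not abnormally high, positive integrated signal ratio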;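 further: B-score derived from integrated fluorescence ratio over the kinetic read; more negative B-score means stronger inhibition of depolarization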
TRPC4 potent: allosterically enhances the mouse TRPC4 cation channel; Q9QUQ5; HEK293 TRPC4beta/mu-opioid, DAMGO EC20, Fluo-4 Ca2+ flux; hits give high values; B-score at 10 µM; hit rate 0.42% among 310,000; AID 2227;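 active means B-score of calcium response area above 5 SD of library B-scores, with initial fluorescence ratio within 5 SD of library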;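 further: B-score of integrated fluorescence ratio over time as area under calcium response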
Target sequence (Q9QUQ5 whole entry, looked up): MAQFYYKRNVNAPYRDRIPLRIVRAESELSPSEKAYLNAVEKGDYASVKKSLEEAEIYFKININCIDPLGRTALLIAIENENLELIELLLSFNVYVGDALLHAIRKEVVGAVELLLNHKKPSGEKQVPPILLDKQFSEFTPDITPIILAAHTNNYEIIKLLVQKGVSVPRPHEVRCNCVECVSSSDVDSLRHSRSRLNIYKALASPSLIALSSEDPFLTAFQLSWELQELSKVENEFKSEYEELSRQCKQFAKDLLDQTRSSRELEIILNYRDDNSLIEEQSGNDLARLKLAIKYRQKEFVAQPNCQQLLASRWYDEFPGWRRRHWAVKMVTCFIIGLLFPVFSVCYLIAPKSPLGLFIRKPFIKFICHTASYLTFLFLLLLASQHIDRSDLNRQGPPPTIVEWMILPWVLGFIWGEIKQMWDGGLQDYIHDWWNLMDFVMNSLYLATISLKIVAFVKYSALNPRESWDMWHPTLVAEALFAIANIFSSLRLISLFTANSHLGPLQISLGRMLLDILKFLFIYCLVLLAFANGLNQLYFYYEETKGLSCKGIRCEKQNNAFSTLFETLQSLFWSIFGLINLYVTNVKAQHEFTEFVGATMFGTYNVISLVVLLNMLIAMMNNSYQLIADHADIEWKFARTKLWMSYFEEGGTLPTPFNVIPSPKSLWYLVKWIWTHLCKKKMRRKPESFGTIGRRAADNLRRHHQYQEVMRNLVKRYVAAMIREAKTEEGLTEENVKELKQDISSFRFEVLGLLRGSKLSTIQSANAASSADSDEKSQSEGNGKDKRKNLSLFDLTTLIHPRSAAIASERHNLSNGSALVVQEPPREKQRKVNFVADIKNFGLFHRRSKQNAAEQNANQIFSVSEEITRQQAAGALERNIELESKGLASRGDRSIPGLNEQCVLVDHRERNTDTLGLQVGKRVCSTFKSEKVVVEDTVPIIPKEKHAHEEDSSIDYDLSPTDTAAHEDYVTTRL
TRPC4 block: blocks the mouse TRPC4 cation channel; Q9QUQ5; hit rate 0.39% among 300,000; B-score at 10 µM; HEK293 TRPC4beta/mu-opioid, DAMGO-evoked Fluo4 calcium flux; hits give low values;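 active means B-score over 3 SD under the library average, no early fluorescence shift, positive overall ratio signal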
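Material: HEK293 cells with stable TRPC4beta plus mu-opioid receptor expression / Probe or stimulus: DAMGO in two steps, submaximal then maximal / Compound: single concentration per test compound / Technique: kinetic Fluo4 fluorescence imaging of calcium influx / Read-out: per-well B score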
TRPC6 activator: mouse TRPC6 channel activation; AID 2550; hit rate 0.13% among 310,000; B-score at 10 µM; HEK293-TRPC6 membrane potential dye fluorescence; hits give high values;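 active means B-score of the integrated fluorescence ratio above library mean plus 3 SD, and starting fluorescence ratio within library mean plus 5 SD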;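 further: higher score means more depolarization so channel activation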
TRPC4 agonist: TRPC4 (mouse) channel activation | hit rate 0.49% among 310,000 | HEK293 TRPC4beta/mu-opioid, Fluo4 calcium fluorescence; hits give high values | B-score at 10 µM | Q9QUQ5 | AID 2237;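 active means B-score above 5 SD of library B-scores, and initial fluorescence ratio not above library mean plus 5 SD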;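 further: positive B-score marks a calcium rise read as TRPC4 activation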
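Material: TRPC4beta and mu-opioid receptor HEK293 stable cells | Incubation: 45 min room-temperature Fluo4 loading, 110 s read | Detection: Kinetic Fluo4 calcium fluorescence | Measure: Integrated baseline-normalised fluorescence ratio, converted to per-well B score | Benchmarks: Low control buffer alone, high control maximal DAMGO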
HEK293 TRPC6 ctr: checks TRPC6 modulator effects in parental HEK293 cells | shares compounds with TRPC6 inh | hit rate 51% among 2,400 | membrane potential signal change, % at 10 µM | membrane potential dye fluorescence | AID 488924;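 active means membrane potential signal moves up or down beyond 5 SD from buffer-only wells, on both duplicate plates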
HEK293 MPD ctr 2: second check of TRPC6 modulator effects in parental HEK293 cells. shares compounds with TRPC6 inh. membrane potential dye fluorescence; after compound, maximal acetylcholine stimulation. inhibition, % at 10 µM. hit rate 14% among 2,400. AID 488926;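 active means membrane potential signal drops by more than 5 SD from the mean control signal, in both duplicate plates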;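 further: plate controls were acetylcholine ECmax control wells for no effect and buffer only wells for full effect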
TRPC4 ctr mod: tests whether TRPC6 modulators also affect mouse TRPC4. shares compounds with TRPC6 inh. HEK293 TRPC4/mu-opioid, membrane potential fluorescence. percent change from control (negative = decrease, positive = increase), % at 10 µM. hit rate 69% among 2,400. AID 488927;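 active means membrane potential signal moved up or down beyond 5 SD of buffer control wells, in both duplicate plates, actives on both sides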;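 further: plate controls were assay buffer wells for no effect and DAMGO maximal-effect wells for full effect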
TRPC4 ctr inh 2: second selectivity test of TRPC6 modulators against mouse TRPC4; shares compounds with TRPC6 inh; HEK293 TRPC4/mu-opioid, membrane potential dye fluorescence; stimulated with maximal-effect DAMGO; inhibition, % at 10 µM; hit rate 55% among 2,400; AID 488928;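 active means drop in membrane potential signal beyond 5 SD of the control wells in both duplicate plates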;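 further: TRPC4 counter screen for TRPC6 hits run under conditions tuned for TRPC6 not TRPC4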
TRPC6 block conf: confirmation of mouse TRPC6 inhibitors | shares compounds with TRPC6 inh | inhibition, % at 10 µM | HEK293-TRPC6, membrane potential dye, ACh-evoked depolarization | hit rate 43% among 3,300;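 active means fluorescence ratio falls more than 5 SD below the full-stimulation control mean, in both duplicate runs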;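 further: integrated fluorescence ratio of peak minus minimum over baseline after agonist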
TRPC6 act conf: mouse TRPC6 activator confirmation; shares compounds with TRPC6 inh; HEK293-TRPC6 membrane potential dye fluorescence, FDSS; activation, % at 10 µM; hit rate 11% among 2,800;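 active means ratio signal rise beyond 5 SD above unstimulated control wells' mean, seen in both duplicate runs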;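 further: plate controls were buffer EC0 wells for no effect and acetylcholine ECmax response for full effect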
An asterisk follows results filed as active.

`COc1ccc(CCNCc2c(OC)ccc3ccccc23)cc1OC` gave TRPC6 inh inactive, TRPC4 potent inactive, TRPC4 block inactive, TRPC6 activator inactive and TRPC4 agonist inactive.
For COc1ccc(-c2cn[nH]c2-c2ccc(OC)cc2O)cc1 the results were TRPC6 inh -5.16*, TRPC4 potent inactive, TRPC4 block inactive, TRPC6 activator inactive, TRPC4 agonist inactive, HEK293 TRPC6 ctr inactive, HEK293 MPD ctr 2 inactive, TRPC4 ctr mod -14.5%*, TRPC4 ctr inh 2 48.5%*, TRPC6 block conf inactive and TRPC6 act conf inactive.
For CN(C)CCCN(C(=O)COc1ccccc1)c1nc2c(F)cccc2s1 the results were TRPC6 inh -5*, TRPC4 potent inactive, TRPC4 block inactive, TRPC6 activator inactive, TRPC4 agonist inactive, HEK293 TRPC6 ctr inactive, HEK293 MPD ctr 2 inactive, TRPC4 ctr mod -16.0%*, TRPC4 ctr inh 2 84.5%*, TRPC6 block conf 37.5%* and TRPC6 act conf inactive.
Screening COC(=O)COc1ccc(S(=O)(=O)N2CCCCC2)cc1[N+](=O)[O-] returned TRPC6 inh -5.31*, TRPC4 potent inactive, TRPC4 block inactive, TRPC6 activator inactive, TRPC4 agonist inactive, HEK293 TRPC6 ctr inactive, HEK293 MPD ctr 2 inactive, TRPC4 ctr mod inactive, TRPC4 ctr inh 2 44.0%*, TRPC6 block conf inactive and TRPC6 act conf inactive.
COc1ccc(C2C(C(N)=O)=C(C)Nc3nc(CCCO)nn32)cc1OC (stereo unspecified) was read as TRPC6 inh -5.88*, TRPC4 potent inactive, TRPC4 block inactive, TRPC6 activator inactive, TRPC4 agonist inactive, HEK293 TRPC6 ctr inactive, HEK293 MPD ctr 2 inactive, TRPC4 ctr mod inactive, TRPC4 ctr inh 2 inactive, TRPC6 block conf inactive and TRPC6 act conf inactive.
For CN1CCN(C2Cc3ccc(F)cc3Sc3cc(F)c(Cl)cc32)CC1 (stereo unspecified) the results were TRPC6 inh inactive, TRPC4 potent inactive, TRPC4 block inactive, TRPC6 activator inactive and TRPC4 agonist inactive.
For COc1ccc2c(c1)c1c3n2CCN(C)C3=NCC1 the results were TRPC6 inh -12.6*, TRPC4 potent inactive, TRPC4 block inactive, TRPC6 activator inactive, TRPC4 agonist inactive, HEK293 TRPC6 ctr -290.0%*, HEK293 MPD ctr 2 90.0%*, TRPC4 ctr mod -43.5%*, TRPC4 ctr inh 2 46.5%*, TRPC6 block conf 58.0%* and TRPC6 act conf inactive.
Screening CC(=O)c1nnn(-c2nc(N)nc(N(c3ccccc3)c3ccccc3)n2)c1C returned TRPC6 inh inactive, TRPC4 potent inactive, TRPC4 block inactive, TRPC6 activator inactive and TRPC4 agonist inactive.
Screening O=C(Nc1ccccc1)C1=C[C@H](c2ccc(C(F)(F)F)cc2)C[C@H](OCc2ccc(CO)cc2)O1 returned TRPC6 inh inactive, TRPC4 potent inactive, TRPC4 block inactive, TRPC6 activator inactive and TRPC4 agonist inactive.
Screening COc1cc(CC(=O)NCC2CCCCC2)cc(OC)c1OC returned TRPC6 inh inactive, TRPC4 potent inactive, TRPC4 block inactive, TRPC6 activator inactive and TRPC4 agonist inactive.
